Reference: ChEMBL document CHEMBL1125185, “Nonpeptide angiotensin II receptor antagonists: the discovery of a series of N-(biphenylylmethyl)imidazoles as potent, orally active antihypertensives” (J Med Chem, 1991)
The source made the active and inactive calls. No cut-off for these calls is given here.

Assays:
Rattus norvegicus [1] = assay: Blood pressure lowering activity in renal hypertensive rats after intravenous administration; assay type: functional
Procedure, shortened: (§1)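 Male Sprague-Dawley CD rats had the left renal artery ligated under hexobarbital (100 mg/kg ip). Six days later the jugular vein and carotid artery were cannulated under hexobarbital (90 mg/kg ip). Compound was given intravenously to the conscious hypertensive rats while mean arterial pressure was recorded.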

[2] = Ionization constant for the compound; assay type: physicochemical, Rattus norvegicus
Rattus norvegicus [3] = assay: Blood pressure lowering activity in renal hypertensive rats after peroral administration; Inactive indicates fail to cause significant drop in blood pressure even at 100 mg/kg; assay type: functional, organism-based; parameters: dose 100 mg/kg
Procedure, shortened: (§2)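 Conscious male Sprague-Dawley CD rats, six days after left renal artery ligation and with jugular and carotid cannulae, were dosed by oral gavage at 1-100 mg/kg (4-6 rats/dose). Mean arterial pressure was monitored for 3 h.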

Rattus norvegicus [4] = assay: Blood pressure lowering activity in renal hypertensive rats after intravenous administration; no drop in blood pressure or a statistically insignificant drop in blood pressure was observed (in vivo); assay type: functional; procedure, shortened: as §1
Rattus norvegicus [5] = assay: These values indicate drop in blood pressure activity in renal hypertensive rats after peroral administration; NA=not active indicates fail to cause drop in blood pressure even at 30 mg/Kg (in vivo); assay type: functional, organism-based
Rattus norvegicus [6] = assay: Effective dose that lowers the blood pressure 30 mmHg after peroral administration; assay type: functional; conditions: po
Procedure, shortened: (§3)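 Renal artery-ligated conscious rats (4-6 per dose) received compound iv or po. ED30 is the dose lowering blood pressure by 30 mmHg. It was calculated by linear regression of mean maximal decreases, using at least three doses from the linear part of the dose-response curve.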

Rattus norvegicus [7] = assay: Effective dose that lowers the blood pressure 30 mmHg after intravenous administration; assay type: functional; procedure, shortened: as §3
Angiotensin II receptor = target: T1, Angiotensin II receptor (Rattus norvegicus, UniProt P29089+P25095+P35351); assay: Inhibition of radioligand [3H]angiotensin II binding to angiotensin II receptor of rat adrenal cortical membrane
T1 sequence (P29089 whole entry): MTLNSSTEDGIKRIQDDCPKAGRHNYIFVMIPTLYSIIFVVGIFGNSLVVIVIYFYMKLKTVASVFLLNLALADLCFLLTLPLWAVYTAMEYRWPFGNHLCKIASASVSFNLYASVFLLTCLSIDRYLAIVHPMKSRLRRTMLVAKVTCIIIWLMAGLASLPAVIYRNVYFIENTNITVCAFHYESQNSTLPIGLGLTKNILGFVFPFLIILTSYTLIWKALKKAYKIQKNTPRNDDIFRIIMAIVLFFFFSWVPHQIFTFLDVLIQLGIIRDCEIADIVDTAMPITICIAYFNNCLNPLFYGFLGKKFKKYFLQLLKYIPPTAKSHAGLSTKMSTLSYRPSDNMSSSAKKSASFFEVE
T1 sequence (P25095 whole entry): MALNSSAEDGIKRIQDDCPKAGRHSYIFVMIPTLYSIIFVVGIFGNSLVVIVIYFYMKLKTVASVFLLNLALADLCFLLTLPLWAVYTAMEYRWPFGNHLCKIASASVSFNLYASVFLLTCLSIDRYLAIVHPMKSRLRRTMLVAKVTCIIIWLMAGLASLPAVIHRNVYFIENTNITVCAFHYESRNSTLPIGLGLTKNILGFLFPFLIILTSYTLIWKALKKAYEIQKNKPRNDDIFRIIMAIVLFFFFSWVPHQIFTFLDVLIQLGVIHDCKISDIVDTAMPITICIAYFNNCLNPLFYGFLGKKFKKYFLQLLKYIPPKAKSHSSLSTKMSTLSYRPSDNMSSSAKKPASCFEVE
T1 sequence (P35351 whole entry): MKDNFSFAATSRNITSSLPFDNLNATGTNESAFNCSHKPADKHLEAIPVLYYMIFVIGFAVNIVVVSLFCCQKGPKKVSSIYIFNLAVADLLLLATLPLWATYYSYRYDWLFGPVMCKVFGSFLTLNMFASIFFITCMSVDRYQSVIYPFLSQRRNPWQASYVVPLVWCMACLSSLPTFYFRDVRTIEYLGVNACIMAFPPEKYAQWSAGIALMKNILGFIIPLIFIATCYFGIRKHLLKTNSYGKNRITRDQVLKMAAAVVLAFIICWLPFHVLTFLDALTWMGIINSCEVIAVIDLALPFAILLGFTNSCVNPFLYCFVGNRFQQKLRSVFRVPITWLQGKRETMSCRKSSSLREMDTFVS
Procedure, shortened: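 Rat adrenal cortical microsomes came from male Sprague-Dawley CD rats (300-400 g) and were prepared at 4 °C in sucrose/EDTA/Tris pH 7.4. Samples were filtered and counted, in duplicate. Specific binding was defined with 1 µM unlabeled AII. IC50 was taken from the linear portion of the displacement curve.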

Rattus norvegicus [8] = assay: Blood pressure lowering activity in renal hypertensive rats after peroral administration; assay type: functional; procedure, shortened: as §2
Rattus norvegicus [9] = assay: Blood pressure lowering activity in renal hypertensive rats after peroral administration; NA=not active indicates fail to cause drop in blood pressure even at 100 mg/Kg (in vivo); assay type: functional, organism-based; procedure, shortened: as §2
Rattus norvegicus [10] = assay: Blood pressure lowering activity in renal hypertensive rats after intravenous administration; NA=not active indicates fail to cause drop in blood pressure even at 100 mg/Kg (in vivo); assay type: functional, organism-based; procedure, shortened: as §1
Rattus norvegicus [11] = assay: Blood pressure lowering activity in renal hypertensive rats after peroral administration; no drop in blood pressure or a statistically insignificant drop in blood pressure was observed (in vivo); assay type: functional; procedure, shortened: as §2
Rattus norvegicus [12] = assay: Blood pressure lowering activity in renal hypertensive rats after peroral administration; Inactive indicates fail to cause significant drop in blood pressure even at 100 mg/kg (in vivo); assay type: functional, organism-based; parameters: dose 100 mg/kg; procedure, shortened: as §2

pKa [2]	IC50 (Angiotensin II receptor) [nM]	Compound	ED30 (Rattus norvegicus [7]) [mg/kg]	Activity (Rattus norvegicus [8]) [mg/kg]	further results
10.9		CCCCc1nc(Cl)c(CO)n1Cc1ccc(-c2ccccc2C(=O)NOC)cc1			Activity (Rattus norvegicus [1]): 10 mg/kg; Activity (Rattus norvegicus [3]): inactive
8.44		CCCCc1nc(Cl)c(CO)n1Cc1ccc(-c2ccccc2C(=O)NS(=O)(=O)c2ccccc2)cc1			Activity (Rattus norvegicus [4]): >3 mg/kg; Activity (Rattus norvegicus [5]): inactive
6		CCCCc1nc(Cl)c(CO)n1Cc1ccc(-c2ccccc2-c2nnn[nH]2)cc1 [LOSARTAN]	0.8		ED30 (Rattus norvegicus [6]): 0.59 mg/kg
		CC/C=C/c1nc(Cl)c(CO)n1Cc1ccc(-c2ccccc2C(=O)O)cc1	1		ED30 (Rattus norvegicus [6]): 3.6 mg/kg
5		CCCCc1nc(Cl)c(CO)n1Cc1ccc(-c2ccccc2C(=O)O)cc1			ED30 (Rattus norvegicus [6]): 11 mg/kg; Activity (Rattus norvegicus [1]): 3 mg/kg
	200	CCCCc1nc(Cl)c(COC)n1Cc1ccc(-c2ccccc2C(=O)NNS(=O)(=O)C(F)(F)F)cc1		>30	Activity (Rattus norvegicus [4]): >3 mg/kg
10.5	4100	CCCCc1nc(Cl)c(CO)n1Cc1ccc(-c2ccccc2C(=O)NO)cc1		>30	Activity (Rattus norvegicus [4]): >3 mg/kg
		CCCCc1nc(Cl)c(CO)n1Cc1ccc(-c2cc(OC)ccc2-c2nn[nH]n2)cc1	6.03	>10	
	92	CCCCc1nc(Cl)c(C(=O)O)n1Cc1ccc(-c2ccccc2C(=O)O)cc1	0.47	>10	
	510	CCCCc1nc(Cl)c(CO)n1Cc1ccc(-c2cc(C#N)ccc2-c2nn[nH]n2)cc1		>30	Activity (Rattus norvegicus [4]): >3 mg/kg
		CCCCc1ncc(CO)n1Cc1ccc(-c2ccccc2-c2nn[nH]n2)cc1			Activity (Rattus norvegicus [9]): inactive; Activity (Rattus norvegicus [10]): inactive
		CCCCc1nc(C(F)(F)F)c(CO)n1Cc1ccc(-c2ccccc2-c2nn[nH]n2)cc1	0.53		Activity (Rattus norvegicus [11]): >3 mg/kg
10.8	4900	CCCCc1nc(Cl)c(CO)n1Cc1ccc(-c2ccccc2C(=O)NOCc2ccccc2)cc1			Activity (Rattus norvegicus [1]): 10 mg/kg; Activity (Rattus norvegicus [12]): inactive
	580	CCCCc1nc(Cl)c(CO)n1Cc1ccc(-c2ccc(OC)cc2-c2nn[nH]n2)cc1	1.75	>10	
	380	CCCCc1nc(Cl)c(CNC(=O)c2cc3c(OCC(O)CNC(C)C)cccc3[nH]2)n1Cc1ccc(-c2ccccc2C(=O)O)cc1 (stereo not given)	1		
	> 10000	CCCCc1nc(Cl)c(C=O)n1Cc1ccc(-c2ccc(-c3nn[nH]n3)cc2)cc1		>30	Activity (Rattus norvegicus [4]): >3 mg/kg
		CCCCc1nc(Cl)c(C=O)n1Cc1ccc(-c2ccccc2C(=O)O)cc1			ED30 (Rattus norvegicus [6]): 1.7 mg/kg; Activity (Rattus norvegicus [1]): 10 mg/kg
	1800	CCCc1nc(C)c(CO)n1Cc1ccc(-c2ccccc2C(=O)O)cc1	1.3	>30	
